TNF death inh: TNF-alpha cell death inhibition in Jurkat FADD-/- cells | activation (protection from cell death), % at 10 µM | AID 463075 | Jurkat FADD-/- TNF necroptosis rescue, ATP luminescence, 24 h; 0 = TNF only, 100 = no-TNF cells | 220,000 compounds, 0.068% hits;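 active = activation, meaning protection from cell death, of at least 50% relative to plate controls; inactive = activation below 50%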;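 note: necroptosis triggered by 40 ng/mL TNF-alpha added together with compound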
L929 necroptosis: blocks zVAD induced death of L929 cells; L929 zVAD necroptosis rescue, ATP luminescence, 24 h; with zVAD 60 µM; 220,000 compounds, 0.38% hits; viability rescue, % at 10 µM; AID 1377;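 active = activation, scaled between plate controls, above about 75%, limit read from the data; inactive = activation under that limit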;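 note: 0% = zVAD with DMSO and 100% = DMSO alone without zVAD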
RanGTP-Imp inh: disruptors of Ran-importin-beta complex formation – biochemical, FRET, CFP-Ran, YFP-importin-beta, homogeneous, primary screen; cell-free CFP-Ran/YFP-importin-beta FRET ratio; inhibition, % (no concentration beside the values); 300,000 compounds, 1.1% hits; AID 2216;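 active = more than half of the replicate wells show a fall in the fluorescence ratio signal beyond about 16%, limit read from the data, passing the limit was not always enough; inconclusive = exactly half of the replicate wells pass the set limit; inactive = fewer than half of replicates pass the limit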;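 note: 0% = DMSO wells and 100% = Ran loaded with GDP instead of GTP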
Hck-Nef inh: human Hck-Nef kinase inhibition | P08631 | Recombinant Hck-YEEI plus Nef, Z-Lyte FRET kinase assay | inhibition, % at 20 µM | 220,000 compounds, 0.68% hits | AID 463187;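 active = Hck-Nef kinase inhibition above about 50%, limit read from the data; inactive = inhibition below that limit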;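 note: 0% = DMSO with Hck plus Nef and 100% = Hck alone without Nef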
Target sequence (P08631 whole entry, looked up): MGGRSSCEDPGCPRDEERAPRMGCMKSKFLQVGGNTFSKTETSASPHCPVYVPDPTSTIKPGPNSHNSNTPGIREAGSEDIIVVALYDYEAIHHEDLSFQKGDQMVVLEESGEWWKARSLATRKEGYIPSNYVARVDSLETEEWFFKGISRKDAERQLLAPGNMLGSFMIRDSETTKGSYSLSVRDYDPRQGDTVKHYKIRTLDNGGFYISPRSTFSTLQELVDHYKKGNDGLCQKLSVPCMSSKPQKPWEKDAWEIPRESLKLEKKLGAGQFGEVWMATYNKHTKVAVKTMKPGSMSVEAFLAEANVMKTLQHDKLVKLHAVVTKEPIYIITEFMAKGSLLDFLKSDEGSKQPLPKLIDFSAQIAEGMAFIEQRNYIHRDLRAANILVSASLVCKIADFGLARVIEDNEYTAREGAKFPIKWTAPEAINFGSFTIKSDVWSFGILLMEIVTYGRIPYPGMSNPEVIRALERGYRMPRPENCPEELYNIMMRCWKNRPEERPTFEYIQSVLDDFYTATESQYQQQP
Runt-SMMHC FRET: inhibitors of human RUNX1 Runt domain binding to CBFb-SMMHC; Cerulean-Runt/Venus-CBFb-SMMHC FRET ratio 530/480, 1 h; inhibition, % at 20 µM; 220,000 compounds, 0.74% hits; AID 1434;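 active = mean inhibition across duplicate retests at 20 µM reaching about 50%, limit read from the data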;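 note: 0% = DMSO wells and 100% = wells with excess untagged CBFb-SMMHC; inhibitors lower the FRET ratio by blocking Runt binding to CBFb-SMMHC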
Runt-CBFb FRET: inhibitors of human RUNX1 Runt domain binding to CBFb. Q01196+Q13951. Cerulean-Runt/Venus-CBFb FRET ratio 530/480, 1 h. inhibition, % at 20 µM. 220,000 compounds, 0.46% hits. AID 1496;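 active = inhibition over about 50% at 20 µM in the single-dose screen, limit read from the data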;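 note: 0% = DMSO wells and 100% = excess unlabeled CBFb competitor control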
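test system = Cerulean-Runt domain fusion protein, energy donor | probe or stimulus = Venus-CBFb binding partner, 100 nM | incubation = two 1 h room-temperature incubations shielded from light | detection = fluorescence energy transfer, 422 nm excitation, 530/480 nm emission | measure = loss of energy transfer signal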
The depositor's hits bear a star; ? = inconclusive; nt = no result shown. This is a sample that favours compounds with a hit; in the whole collection about 2.1% have one here.

SMILES	TNF death inh	L929 necroptosis	RanGTP-Imp inh	Hck-Nef inh	Runt-SMMHC FRET	Runt-CBFb FRET
CCCC1OC23CCCCC2C(C#N)(C(=N)O3)C1(C#N)C#N (stereo unspecified)	-3	0	33*	2	33	25
O=C1C2CC=C(Cl)CC2C(=O)N1c1ncn[nH]1 (stereo unspecified)	0	1	2	0	-5	-3
CC(C)(C)C(=O)Oc1ccc2cc(-c3ccc4ccccc4n3)c(=O)oc2c1	1	0	28*	0	60*	19
CC(C)CNC(=S)N(CCCO)Cc1cc2cc3c(cc2[nH]c1=O)OCCO3	nt	nt	31*	nt	nt	nt
Cc1cc(NC(=O)CCN2CCC(C(N)=O)CC2)ccc1Br	2	0	59*	-1	2	2
Nc1c(C(=O)N/N=C/c2cccnc2)oc2nc(-c3ccco3)cc(-c3ccco3)c12	-3	0	-2	64*	-57	-16
Cc1ccc(C(O)CSc2nnc(-c3ccc4ccccc4c3)n2C)cc1 (stereo unspecified)	0	1	3	10	4	-3
O=C(CS(=O)c1ccc(Br)cc1)N1CCOCC1 (stereo unspecified)	nt	nt	1	nt	nt	nt
COc1cc(/C=C2/SC(=O)NC2=O)ccc1OC(=O)c1ccco1	nt	nt	0	nt	nt	nt
O=C(COC(=O)CCN1C(=O)/C(=C\C=C\c2ccccc2)SC1=S)Nc1cc(F)ccc1F	0	-1	-4	126*	-16	-2
CCCn1c(C)cc(C(=O)COC(=O)c2nccnc2N)c1C	-1	7	25*	27	7	11
COc1ccc(CCNC(=O)c2cc3c(=O)n4cccc(C)c4nc3n(Cc3ccco3)c2=N)cc1OC	nt	nt	53*	nt	nt	nt
CC(OC(=O)c1cccc(O)c1)C(=O)N(C)Cc1ccccc1 (stereo unspecified)	nt	nt	7	nt	nt	nt
O=C(NCCC1=CCCCC1)C(=O)NCc1ccncc1	1	1	0	26	0	2
COc1ccc(CNC(=O)c2cc3c(=O)n4ccccc4nc3n(Cc3cccnc3)c2=N)cc1	0	0	72*	7	150*	72*
Cc1c(CC(=O)O)c(=O)oc2c(C)c3occ(-c4ccccc4)c3cc12	nt	nt	19*	nt	nt	nt
c1ccc(C2=NN(c3ccccc3)C(c3ccco3)C2)cc1 (stereo unspecified)	-1	0	-7	23	3	6
CN1CCc2c(sc3nc(NCCO)n(-c4cccc(Cl)c4)c(=O)c23)C1	nt	nt	92*	nt	nt	nt
CN(C)Cc1cc(O)c(CN(C)C)cc1O	-22	-1	1	-160	69*	4
CC(CCC(=O)O)C1CC[C@H]2C3CCC4CC(=O)CCC4(C)[C@H]3CC(=O)C12C (stereo partly specified)	nt	nt	0	nt	nt	nt
CCc1ccccc1N1CSC2=C(C#N)C(c3cc(OC)c(OC)cc3OC)CC(=O)N2C1 (stereo unspecified)	-3	1	-112	2	48	32
COc1ccc(C(=O)N2c3ccccc3C=CC2C#N)cc1 (stereo unspecified)	0	1	1	0	11	2
CC(C)C(=O)Nc1sc2c(c1C(N)=O)CCN(Cc1ccccc1)C2	nt	nt	134*	nt	nt	nt
CCc1ccc(CN(C)C(=O)CCc2nnc(Cc3cccc(C)c3)o2)nc1	2	-1	-1	18	0	1
CC(OC(=O)c1cc(S(=O)(=O)N2CCOCC2)ccc1F)C(=O)NCc1ccc2c(c1)OCO2 (stereo unspecified)	nt	nt	3	nt	nt	nt
SMILES	TNF death inh	L929 necroptosis	RanGTP-Imp inh	Hck-Nef inh	Runt-SMMHC FRET	Runt-CBFb FRET
Cn1cc([C@@H]2C[C@H]3CN(Cc4cccc(Cl)c4)C(=O)[C@]34CCCN24)c2ccccc21	0	0	1	6	-1	-4
CN(CCC#N)c1ccc(/C=C(\C#N)c2ccccn2)cc1	2	3	-27	47	79*	4
Cn1c(=O)c2c(nc(Br)n2CCSc2ncccn2)n(C)c1=O	-1	0	25*	-23	-2	0
COCCCN1C2=C(C(=O)CC(C)(C)C2)C(c2ccc(O)c(OC)c2)C2=C1CC(C)(C)CC2=O	nt	nt	0	nt	nt	nt
N=c1c(S(=O)(=O)c2ccccc2)cc2c(=O)n3ccccc3nc2n1C1CCCC1	nt	nt	144*	nt	nt	nt
CC(=O)N1CSCC1C(=O)NNS(=O)(=O)c1cccc(C(F)(F)F)c1 (stereo unspecified)	3	1	4	-1	-6	0
Nc1ccc2c(c1)N=[N+]([O-])c1cc(N)ccc1C2	3	0	32*	6	-3	1
COc1ccc(NC(=O)CCNS(=O)(=O)c2ccc3c(c2)c(=O)n(C)c(=O)n3C)c(OC)c1	2	nt	2	4	-3	-1
COC(=O)c1c(NC(=O)COC(=O)c2ccccc2O)sc2c1CCCCC2	-1	1	-3	3	-8	33
Cc1cc(C)c2nc(N3CCCN(C(=O)c4ccco4)CC3)c(C#N)cc2c1	-8	0	89*	15	70*	13
CCOC(=O)COc1ccc2c(=O)cc(-c3ccccc3)oc2c1	3	0	1	18	0	0
COc1cc(SC)ccc1C(=O)N(Cc1ccccc1)c1ccccn1	1	-1	-1	13	-1	1
Cc1cccn2c(=O)c3cc(C(=O)NCCCN4CCOCC4)n(C)c3nc12	nt	nt	nt	nt	3	0
CCCN1C(=O)c2ccc(C(=O)Nc3nccs3)cc2C1=O	-1	0	-2	6	2	0
Cc1c(CCC(=O)O)c(=O)oc2cc3occ(C(C)(C)C)c3cc12	0	-1	-4	14	-3	-2
Cc1c2c(n3c(nc4ccccc43)c1C#N)N(Cc1cccnc1)CC2	-2	0	nt	27	nt	nt
COc1ccc(OC)c(CN2CCN(Cc3cc(=O)oc4cc(O)ccc34)CC2)c1	nt	nt	61*	nt	nt	nt
CCCCCCc1cc2cc(C(N)=O)c(=N)oc2cc1O	-5	2	168*	72*	59*	20
O=C(NC(C(=O)N/N=C/c1c2ccccc2cc2ccccc12)c1n[nH]c(=O)c2ccccc12)c1ccccc1 (stereo unspecified)	-11	3	97*	-1	8	1
CC(=O)C(/C=N/c1ncc(C(F)(F)F)cc1Cl)=C(\C)O	1	0	22*	20	-1	-1
Clc1ccc2oc(-c3cccnc3NCc3ccccc3)nc2c1	-1	0	5	90*	16	4
CC(C)c1ccc(Nc2nc(NCc3ccco3)nc(N3CCOCC3)n2)cc1	2	87*	-10	0	3	-3
Nc1ccccc1-c1nnn(CC(=O)Nc2ccc3c(c2)OCCO3)n1	nt	nt	-2	nt	nt	nt
NC(=O)c1c(NC(=O)c2ccccc2)sc2c1CCN(Cc1ccccc1)C2	nt	nt	8	nt	nt	nt
CN1CCc2c(sc(NC(=O)Cc3ccccc3)c2C(N)=O)C1	nt	nt	134*	nt	nt	nt

Bioassay records as filed in PubChem.
